# Measured values reported in the M2OR odorant receptor database.
# Key:
# Conditions in all cases: stereoisomer not certain
# OR2T4 (Homo sapiens) = target: T1, OR2T4 (Homo sapiens) (UniProt Q8NH00)
# T1 sequence (whole entry): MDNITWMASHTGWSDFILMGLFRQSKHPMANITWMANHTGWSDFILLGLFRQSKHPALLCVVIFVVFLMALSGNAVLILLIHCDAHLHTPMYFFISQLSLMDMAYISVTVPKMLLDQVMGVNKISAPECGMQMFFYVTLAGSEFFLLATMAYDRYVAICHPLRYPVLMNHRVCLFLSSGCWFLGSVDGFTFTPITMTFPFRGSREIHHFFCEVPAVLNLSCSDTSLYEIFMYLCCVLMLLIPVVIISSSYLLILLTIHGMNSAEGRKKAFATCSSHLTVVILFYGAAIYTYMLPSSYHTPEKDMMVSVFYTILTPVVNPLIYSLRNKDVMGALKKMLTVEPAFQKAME
# Outline: (§1)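 Assay methods differ from source to source, frequently being transient luciferase assays in mammalian cell lines. For each receptor–molecule pair, the label responsive (active) applies when the original authors judged the measured signal statistically different from baseline, and non-responsive (inactive) applies otherwise.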
# OR2T34 (Homo sapiens) = target: T2, OR2T34 (Homo sapiens) (UniProt Q8NGX1)
# T2 sequence (whole entry): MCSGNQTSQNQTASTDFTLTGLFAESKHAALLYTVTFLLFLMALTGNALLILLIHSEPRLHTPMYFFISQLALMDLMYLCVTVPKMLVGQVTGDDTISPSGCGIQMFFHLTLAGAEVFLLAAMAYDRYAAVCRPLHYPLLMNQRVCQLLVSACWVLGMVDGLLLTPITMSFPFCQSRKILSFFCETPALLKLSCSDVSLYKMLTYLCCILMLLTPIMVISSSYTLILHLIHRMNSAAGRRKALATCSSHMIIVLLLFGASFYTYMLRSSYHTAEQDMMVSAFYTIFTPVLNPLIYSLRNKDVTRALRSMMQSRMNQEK
# Outline: as §1
# OR2T2 (Homo sapiens) = OR2T2 (Homo sapiens) (UniProt Q6IF00)
# Outline: as §1
# OR2T2 L104F L262Q = system: OR2T2 L104F L262Q
# Outline: as §1
# OR2T2 L104F = system: OR2T2 L104F
# Outline: as §1
# OR2T2 Q313H = system: OR2T2 Q313H
# Outline: as §1
# OR2T27 (Homo sapiens) = OR2T27 (Homo sapiens) (UniProt Q8NH04)
# Outline: as §1
# OR2T29 (Homo sapiens) = OR2T29 (Homo sapiens) (UniProt Q8NH02)
# Outline: as §1
# OR2T3 (Homo sapiens) = OR2T3 (Homo sapiens) (UniProt Q8NH03)
# Outline: as §1
# OR2T3 L256F = system: OR2T3 L256F
# Outline: as §1
# OR2T3 R298C = system: OR2T3 R298C
# Outline: as §1
# OR2T3 Y109H = system: OR2T3 Y109H
# Outline: as §1
# OR2T33 (Homo sapiens) = OR2T33 (Homo sapiens) (UniProt Q8NG76)
# Outline: as §1
# OR2T35 (Homo sapiens) = OR2T35 (Homo sapiens) (UniProt Q8NGX2)
# Outline: as §1
# OR2T5 (Homo sapiens) = OR2T5 (Homo sapiens) (UniProt Q6IEZ7)
# Outline: as §1
# OR2T5 K13R K41M G45E = system: OR2T5 K13R K41M G45E
# Outline: as §1
# OR2T5 K13R L134F = system: OR2T5 K13R L134F
# Outline: as §1
# OR2T6 (Homo sapiens) = OR2T6 (Homo sapiens) (UniProt Q8NHC8)
# Outline: as §1
# OR2T6 C23G = system: OR2T6 C23G
# Outline: as §1
# OR2T7 (Homo sapiens) = OR2T7 (Homo sapiens) (UniProt P0C7T2)
# Outline: as §1
# OR2T6 (Homo sapiens), sequence (Q8NHC8 whole entry): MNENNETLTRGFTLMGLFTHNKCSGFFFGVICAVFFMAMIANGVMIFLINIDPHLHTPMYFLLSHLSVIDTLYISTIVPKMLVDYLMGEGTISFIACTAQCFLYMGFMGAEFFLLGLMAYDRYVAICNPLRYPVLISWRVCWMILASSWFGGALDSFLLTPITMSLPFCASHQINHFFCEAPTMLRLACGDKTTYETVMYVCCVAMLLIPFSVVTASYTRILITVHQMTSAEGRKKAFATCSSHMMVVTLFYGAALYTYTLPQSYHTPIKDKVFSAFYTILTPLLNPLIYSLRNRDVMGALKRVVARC
# OR2T27 (Homo sapiens), sequence (Q8NH04 whole entry): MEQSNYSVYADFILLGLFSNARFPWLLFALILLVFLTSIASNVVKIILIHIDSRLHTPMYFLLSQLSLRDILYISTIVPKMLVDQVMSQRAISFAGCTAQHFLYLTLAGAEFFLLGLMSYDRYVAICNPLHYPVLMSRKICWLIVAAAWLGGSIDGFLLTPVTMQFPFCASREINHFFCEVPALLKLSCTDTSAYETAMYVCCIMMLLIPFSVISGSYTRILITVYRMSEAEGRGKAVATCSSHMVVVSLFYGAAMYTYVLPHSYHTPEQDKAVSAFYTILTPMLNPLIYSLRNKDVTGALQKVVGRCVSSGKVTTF
# OR2T2 (Homo sapiens), sequence (Q6IF00 whole entry): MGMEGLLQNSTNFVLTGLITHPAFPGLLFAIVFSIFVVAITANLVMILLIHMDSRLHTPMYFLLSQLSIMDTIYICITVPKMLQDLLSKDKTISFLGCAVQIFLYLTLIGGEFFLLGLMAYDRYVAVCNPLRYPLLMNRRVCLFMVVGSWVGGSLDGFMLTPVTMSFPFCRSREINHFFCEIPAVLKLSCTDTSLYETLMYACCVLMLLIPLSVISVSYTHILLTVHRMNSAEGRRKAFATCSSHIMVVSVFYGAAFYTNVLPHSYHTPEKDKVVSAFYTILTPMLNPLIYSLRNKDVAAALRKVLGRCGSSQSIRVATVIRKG
# OR2T5 (Homo sapiens), sequence (Q6IEZ7 whole entry): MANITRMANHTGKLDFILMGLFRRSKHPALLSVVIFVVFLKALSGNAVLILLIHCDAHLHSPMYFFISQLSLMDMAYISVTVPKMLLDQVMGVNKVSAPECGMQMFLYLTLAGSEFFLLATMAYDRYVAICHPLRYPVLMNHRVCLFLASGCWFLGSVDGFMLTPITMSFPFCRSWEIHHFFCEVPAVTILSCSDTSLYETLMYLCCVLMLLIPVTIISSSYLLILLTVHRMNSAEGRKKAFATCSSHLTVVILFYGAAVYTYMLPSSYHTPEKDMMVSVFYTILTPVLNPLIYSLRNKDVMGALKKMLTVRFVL
# OR2T3 (Homo sapiens), sequence (Q8NH03 whole entry): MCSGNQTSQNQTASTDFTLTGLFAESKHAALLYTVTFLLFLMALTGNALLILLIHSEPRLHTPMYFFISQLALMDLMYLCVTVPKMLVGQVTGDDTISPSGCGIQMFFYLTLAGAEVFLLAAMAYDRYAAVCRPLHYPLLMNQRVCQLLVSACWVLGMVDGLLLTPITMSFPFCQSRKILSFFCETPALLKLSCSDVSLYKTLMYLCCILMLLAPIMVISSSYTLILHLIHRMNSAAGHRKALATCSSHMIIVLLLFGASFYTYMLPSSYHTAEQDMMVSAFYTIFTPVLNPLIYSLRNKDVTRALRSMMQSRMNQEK
# OR2T29 (Homo sapiens), sequence (Q8NH02 whole entry): as the sequence (Q6IEZ7 whole entry) above, with K13R, R24Q counted along it
# OR2T33 (Homo sapiens), sequence (Q8NG76 whole entry): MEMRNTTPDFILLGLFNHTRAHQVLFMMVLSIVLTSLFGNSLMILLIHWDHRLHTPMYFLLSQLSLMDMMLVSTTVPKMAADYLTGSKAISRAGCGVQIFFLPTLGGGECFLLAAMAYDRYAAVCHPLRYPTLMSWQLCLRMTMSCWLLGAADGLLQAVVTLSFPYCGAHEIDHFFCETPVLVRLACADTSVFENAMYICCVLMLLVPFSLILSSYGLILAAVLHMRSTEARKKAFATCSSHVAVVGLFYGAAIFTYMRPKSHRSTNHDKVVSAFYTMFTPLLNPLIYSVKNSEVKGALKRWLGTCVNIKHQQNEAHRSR
# OR2T35 (Homo sapiens), sequence (Q8NGX2 whole entry): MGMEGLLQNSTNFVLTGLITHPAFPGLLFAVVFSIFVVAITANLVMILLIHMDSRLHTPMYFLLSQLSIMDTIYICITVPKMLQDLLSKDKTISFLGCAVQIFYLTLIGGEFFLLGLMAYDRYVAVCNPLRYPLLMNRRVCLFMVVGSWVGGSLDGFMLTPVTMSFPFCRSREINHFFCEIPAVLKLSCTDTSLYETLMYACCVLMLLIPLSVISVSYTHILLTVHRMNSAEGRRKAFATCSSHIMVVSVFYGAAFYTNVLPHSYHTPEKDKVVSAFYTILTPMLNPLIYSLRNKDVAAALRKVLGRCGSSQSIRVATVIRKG
# OR2T3 R298C, sequence (as listed by the source, stated change not applied): as the sequence (Q8NH03 whole entry) above, with R298C counted along it
# OR2T3 Y109H, sequence (as listed by the source, stated change not applied): as the sequence (Q8NH03 whole entry) above, with Y109H counted along it
# OR2T3 L256F, sequence (as listed by the source, stated change not applied): as the sequence (Q8NH03 whole entry) above, with L256F counted along it
# OR2T6 C23G, sequence (as listed by the source, stated change not applied): as the sequence (Q8NHC8 whole entry) above, with C23G counted along it
# OR2T2 L104F, sequence (as listed by the source, stated change not applied): as the sequence (Q6IF00 whole entry) above, with L104F counted along it
# OR2T7 (Homo sapiens), sequence (P0C7T2 whole entry): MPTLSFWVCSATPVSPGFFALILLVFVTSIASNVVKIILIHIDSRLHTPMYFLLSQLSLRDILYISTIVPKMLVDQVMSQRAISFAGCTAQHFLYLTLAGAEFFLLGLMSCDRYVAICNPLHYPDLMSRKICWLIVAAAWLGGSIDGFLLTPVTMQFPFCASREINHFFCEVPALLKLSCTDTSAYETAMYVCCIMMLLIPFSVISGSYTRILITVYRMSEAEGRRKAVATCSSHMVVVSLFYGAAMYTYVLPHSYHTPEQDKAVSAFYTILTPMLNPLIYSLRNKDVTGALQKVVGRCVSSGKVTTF
# OR2T2 Q313H, sequence (as listed by the source, stated change not applied): as the sequence (Q6IF00 whole entry) above, with Q313H counted along it
structure (smiles),measurement,setting,value
Cc1cccc(C)c1,odorant receptor agonist call,OR2T4 (Homo sapiens),inactive
COc1ccc(C=O)cc1,odorant receptor agonist call,OR2T4 (Homo sapiens),inactive
O=CC=Cc1ccccc1,odorant receptor agonist call,OR2T34 (Homo sapiens),active
C=CCOC(=O)Cc1ccccc1,odorant receptor agonist call,OR2T2 (Homo sapiens),inactive
same,odorant receptor agonist call,OR2T2 L104F L262Q,inactive
same,odorant receptor agonist call,OR2T2 L104F,inactive
same,odorant receptor agonist call,OR2T2 Q313H,inactive
same,odorant receptor agonist call,OR2T27 (Homo sapiens),inactive
same,odorant receptor agonist call,OR2T29 (Homo sapiens),inactive
same,odorant receptor agonist call,OR2T3 (Homo sapiens),inactive
same,odorant receptor agonist call,OR2T3 L256F,inactive
same,odorant receptor agonist call,OR2T3 R298C,inactive
same,odorant receptor agonist call,OR2T3 Y109H,inactive
same,odorant receptor agonist call,OR2T33 (Homo sapiens),inactive
same,odorant receptor agonist call,OR2T34 (Homo sapiens),inactive
same,odorant receptor agonist call,OR2T35 (Homo sapiens),inactive
same,odorant receptor agonist call,OR2T4 (Homo sapiens),inactive
same,odorant receptor agonist call,OR2T5 (Homo sapiens),inactive
same,odorant receptor agonist call,OR2T5 K13R K41M G45E,inactive
same,odorant receptor agonist call,OR2T5 K13R L134F,inactive
same,odorant receptor agonist call,OR2T6 (Homo sapiens),inactive
same,odorant receptor agonist call,OR2T6 C23G,inactive
O=Cc1ccccc1,odorant receptor agonist call,OR2T34 (Homo sapiens),inactive
Cc1c([N+](=O)[O-])c(C)c([N+](=O)[O-])c(C(C)(C)C)c1[N+](=O)[O-],odorant receptor agonist call,OR2T2 (Homo sapiens),inactive
same,odorant receptor agonist call,OR2T27 (Homo sapiens),inactive
same,odorant receptor agonist call,OR2T29 (Homo sapiens),inactive
same,odorant receptor agonist call,OR2T3 (Homo sapiens),inactive
same,odorant receptor agonist call,OR2T33 (Homo sapiens),inactive
same,odorant receptor agonist call,OR2T34 (Homo sapiens),inactive
same,odorant receptor agonist call,OR2T35 (Homo sapiens),inactive
same,odorant receptor agonist call,OR2T4 (Homo sapiens),inactive
same,odorant receptor agonist call,OR2T5 (Homo sapiens),inactive
same,odorant receptor agonist call,OR2T6 (Homo sapiens),inactive
same,odorant receptor agonist call,OR2T7 (Homo sapiens),inactive
